Reference: ChEMBL document CHEMBL3352255, “Tailor-made fluorescent trilobolide to study its biological relevance” (J Med Chem, 2014)
Active and inactive are the calls of the source. The calls are words filed in the database; no cut-off is given here.

Tests used:
[1] = Cytotoxicity against human PC3 cells after 72 hrs by WST-1 assay; assay type: functional, cell-based; conditions: PC-3, 72 h
Summary of the method: (§1)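 Dark cytotoxicity (no light exposure) by WST-1 tetrazolium-to-formazan conversion reflecting metabolic activity; compounds tested at concentrations up to 50 μM for 24, 48 or 72 h; IC50 taken as concentration giving 50% inhibition of cell viability.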

U2OS [2] = assay: Cytotoxicity against human U2OS cells after 72 hrs by WST-1 assay; assay type: functional, cell-based; summary of the method: as §1
U2OS [3] = assay: Cytotoxicity against human U2OS cells after 24 hrs by WST-1 assay; assay type: functional, cell-based; summary of the method: as §1
[4] = Cellular uptake in Endoplasmic reticulum of human PC3 cells at 1 uM after 1 hr by fluorescence microscopy; assay type: ADME, cell-based; conditions: pc-3, 1 h
Summary of the method: (§2)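 Live-cell fluorescence microscopy of cells exposed to Bodipy-labelled conjugates at 1 μM for 1 h. ER was co-stained with ER-Tracker Blue-White DPX (100 nM, 20 min) to check colocalisation. A Bodipy dye-only stain served as control.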

[5] = Cellular uptake in Endoplasmic reticulum of human LNCAP cells at 1 uM after 1 hr by fluorescence microscopy; assay type: ADME, cell-based; summary of the method: as §2
C2C12 [6] = assay: Cytotoxicity against mouse C2C12 cells after 24 hrs by WST-1 assay; assay type: functional, cell-based; conditions: C2C12, 24 h; summary of the method: as §1
MCF7 [7] = assay: Cytotoxicity against human MCF7 cells after 48 hrs by WST-1 assay; assay type: functional, cell-based; conditions: MCF7, 48 h; summary of the method: as §1
[8] = Cellular uptake in Endoplasmic reticulum of human HeLa cells at 1 uM after 1 hr by fluorescence microscopy; assay type: ADME, cell-based; summary of the method: as §2
[9] = Cytotoxicity against human MIAPaCa2 cells after 72 hrs by WST-1 assay; assay type: functional, cell-based; conditions: MIA PaCa-2, 72 h; summary of the method: as §1
LNCaP [10] = assay: Cytotoxicity against human LNCAP cells after 72 hrs by WST-1 assay; assay type: functional, cell-based; summary of the method: as §1
PC-3 = assay: Induction of LPS-induced NO production in human PC3 cells at 40 uM after 24 hrs using DAR-2 probe by fluorescence assay; assay type: functional, cell-based
Summary of the method: (§3)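 NO in living cells (PC-3, LNCaP, MCF-7, U-2 OS) was imaged by fluorescence microscopy with the NO-specific red-emitting probe DAR-2 after compound stimulation.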

[11] = Cytotoxicity against human MIAPaCa2 cells after 48 hrs by WST-1 assay; assay type: functional, cell-based; conditions: MIA PaCa-2, 48 h; summary of the method: as §1
[12] = Cytotoxicity against human MIAPaCa2 cells after 24 hrs by WST-1 assay; assay type: functional, cell-based; conditions: MIA PaCa-2, 24 h; summary of the method: as §1
MCF7 [13] = assay: Cytotoxicity against human MCF7 cells after 24 hrs by WST-1 assay; assay type: functional, cell-based; conditions: MCF7, 24 h; summary of the method: as §1
LNCaP [14] = assay: Induction of LPS-induced NO production in human LNCAP cells at 40 uM after 24 hrs using DAR-2 probe by fluorescence assay; assay type: functional, cell-based; summary of the method: as §3
LNCaP [15] = assay: Cytotoxicity against human LNCAP cells after 24 hrs by WST-1 assay; assay type: functional, cell-based; summary of the method: as §1
[16] = Cytotoxicity against human PC3 cells after 48 hrs by WST-1 assay; assay type: functional, cell-based; conditions: PC-3, 48 h; summary of the method: as §1
MCF7 [17] = assay: Cytotoxicity against human MCF7 cells after 72 hrs by WST-1 assay; assay type: functional, cell-based; conditions: MCF7, 72 h; summary of the method: as §1
C2C12 [18] = assay: Cytotoxicity against mouse C2C12 cells after 48 hrs by WST-1 assay; assay type: functional, cell-based; conditions: C2C12, 48 h; summary of the method: as §1
[19] = Cellular uptake in Endoplasmic reticulum of human U2OS cells at 1 uM after 1 hr by fluorescence microscopy; assay type: ADME, cell-based; summary of the method: as §2
HT-29 [20] = assay: Cytotoxicity against human HT-29 cells after 72 hrs by WST-1 assay; assay type: functional, cell-based; conditions: HT-29, 72 h; summary of the method: as §1
HT-29 [21] = assay: Cytotoxicity against human HT-29 cells after 24 hrs by WST-1 assay; assay type: functional, cell-based; conditions: HT-29, 24 h; summary of the method: as §1
LNCaP [22] = assay: Cytotoxicity against human LNCAP cells after 48 hrs by WST-1 assay; assay type: functional, cell-based; summary of the method: as §1
[23] = Cytotoxicity against rat peritoneal cells assessed as reduction in cell viability at 10 uM after 24 hrs by WST-1 assay; assay type: cell-based
U2OS [24] = assay: Induction of LPS-induced NO production in human U2OS cells at 40 uM after 24 hrs using DAR-2 probe by fluorescence assay; assay type: functional, cell-based; summary of the method: as §3
C2C12 [25] = assay: Cytotoxicity against mouse C2C12 cells after 72 hrs by WST-1 assay; assay type: functional, cell-based; conditions: C2C12, 72 h; summary of the method: as §1
[26] = Cytotoxicity against human PC3 cells after 24 hrs by WST-1 assay; assay type: functional, cell-based; conditions: PC-3, 24 h; summary of the method: as §1
HT-29 [27] = assay: Cytotoxicity against human HT-29 cells after 48 hrs by WST-1 assay; assay type: functional, cell-based; conditions: HT-29, 48 h; summary of the method: as §1
MCF7 [28] = assay: Induction of LPS-induced NO production in human MCF7 cells at 40 uM after 24 hrs using DAR-2 probe by fluorescence assay; assay type: functional, cell-based; summary of the method: as §3
U2OS [29] = assay: Cytotoxicity against human U2OS cells after 48 hrs by WST-1 assay; assay type: functional, cell-based; summary of the method: as §1

Q: What does the source list for `C/C=C(/C)C(=O)O[C@@H]1C[C@H]2C(=C1C)[C@@H]1OC(=O)[C@@](C)(O)[C@@]1(O)[C@@H](OC(=O)[C@@H](C)CC)C[C@]2(C)OC(C)=O`?
A: IC50 [1]: 0.5 µM; IC50 (U2OS [2]): 0.7 µM; IC50 (U2OS [3]): 12.5 µM; Drug uptake [4]: Active; Drug uptake [5]: Active; IC50 (C2C12 [6]): 4 µM; IC50 (MCF7 [7]): 2.5 µM; Drug uptake [8]: Active; IC50 [9]: 1.5 µM; IC50 (LNCaP [10]): 0.4 µM; Activity (PC-3): Active; IC50 [11]: 6 µM; IC50 [12]: 17.4 µM; IC50 (MCF7 [13]): 0.2 µM; Activity (LNCaP [14]): Active; IC50 (LNCaP [15]): 3.4 µM; IC50 [16]: 1.3 µM; IC50 (MCF7 [17]): 2.1 µM; IC50 (C2C12 [18]): 1 µM; Drug uptake [19]: Active; IC50 (HT-29 [20]): 9.5 µM; IC50 (HT-29 [21]): 41.4 µM; IC50 (LNCaP [22]): 0.5 µM; Activity [23]: 65%; Activity (U2OS [24]): Active; IC50 (C2C12 [25]): 0.3 µM; IC50 [26]: 9.6 µM; IC50 (HT-29 [27]): 9.8 µM; Activity (MCF7 [28]): Active; IC50 (U2OS [29]): 0.2 µM
